# The entries come from a sample that favours hits as a whole.
# Jurkat NFkB inh = inhibitors of induced NF-kB luciferase reporter, primary screen, TCR NF-kB activation inhibitor project, cell-based, luminescence, uHTS; AID 435003, 2010; Jurkat, PMA/ionomycin-induced NF-kB luciferase reporter; hit rate 0.53% among 330,000; inhibition, % at 4 µM; in the data active means inhibition above about 50%
# 697 NFkB inh = inhibitors of PMA/ionomycin-induced NF-kB reporter, 697 cells, primary screen, B-cell NF-kB inhibitor project, cell-based, luminescence, uHTS. hit rate 0.33% among 330,000. 697 B-cell NF-kB luciferase reporter, 16 h. inhibition, % at 4 µM. AID 435022, 2010; in the data active means inhibition above about 35%
# UPR XBP1 act = activators of adaptive XBP1 UPR arm, primary screen, cell-based, CHO-XBP1 luciferase reporter, luminescence, uHTS; IRE1-XBP1 UPR activation; percent of tunicamycin response, DMSO as zero; activation, % at 20 µM; hit rate 0.33% among 330,000; AID 463104, 2010;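 active means versus positive control, 20 µM dose yields 30% or more activation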;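 further: 100% = tunicamycin at 10 µg/mL and 0% = DMSO only wells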
#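 Test system: CHO-XBP1 luciferase reporter cells | Buffer or medium: Serum-containing F12 medium, 10% FBS | Schedule: 6 h compound exposure at 37 °C, 5% CO2 | Detection: Steady-Glo luciferase glow luminescence, 10 min after reagent addition | Read-out basis: Activation, % of tunicamycin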
# CHOP UPR activ = activators of apoptotic CHOP UPR arm, primary screen, cell-based, CHO-CHOP luciferase reporter, luminescence, uHTS; hit rate 0.34% among 330,000; activation, % at 10 µM; UPR activation; percent of tunicamycin response over DMSO baseline;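 active means at 10 µM dose, activation of 40% or more, normalized to positive control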;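 further: 100% = tunicamycin at 10 µg/mL and 0% = DMSO alone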
#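 System: CHO-CHOP luciferase reporter cell line | Buffer or medium: F12 medium containing 10% fetal bovine serum | Doses: One dose, 10 µM in 0.5% DMSO | Times: 6 h compound exposure at 37 °C after overnight seeding | Signal: Luciferase luminescence | Read-out: % activation vs tunicamycin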
# CHOP inh = inhibitors of CHOP promoter induction, primary screen, cell-based, unfolded protein response, luciferase reporter; CHO-K1 CHOP-promoter luciferase, tunicamycin-induced, 15-18 h; inhibition, % at 10 µM; hit rate 3.8% among 220,000; AID 2732, 2010;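 active means compounds that reduced the stress-induced luciferase reporter signal by more than about 70% of percent inhibition, limit read from the data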;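 further: 0% = tunicamycin plus vehicle and 100% = wells without tunicamycin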
# CHOP inh conf = retest of CHOP induction inhibitors, confirmation, cell-based; AID 504437, 2011; hit rate 45% among 2,100; shares compounds with CHOP inh; CHO-CHOP promoter luciferase reporter, tunicamycin-induced, luminescence; inhibition, % at 10 µM;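 active means mean of three repeat readings of reporter signal inhibition above a set limit, cut at about 70% in these data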;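 further: 0% = tunicamycin plus vehicle and 100% = wells lacking tunicamycin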
# * hit, by the source's call; x = not tested or not shown.
SMILES,Jurkat NFkB inh,697 NFkB inh,UPR XBP1 act,CHOP UPR activ,CHOP inh,CHOP inh conf
O=C(Nc1cccc(O)c1)C(Cc1ccccc1)N1C(=O)c2cccc3cccc(c23)C1=O (centres undefined),-1,-12,4,-2,109*,25
COc1ccc(CCNC(=O)c2ccc(=O)[nH]c2)cc1,5,-6,0,-1,8,x
COc1ccc(CNC(=O)CCn2c(=O)oc3ccccc32)c(OC)c1,2,13,0,-2,6,x
Cc1ccc(Cn2c(-c3nonc3N)nc3ccccc32)cc1,33,4,0,-1,105*,19
Cc1ccc(SCC(=O)Nc2ccc(-c3nc4ccccc4[nH]3)cc2)cc1,-61,-124,17,4,102*,6
CCOc1ccc(NC(=NCc2ccc3c(c2)OCO3)SC2CC(=O)N(c3ccc(OCC)cc3)C2=O)cc1 (centres undefined),5,-15,18,12,98*,30
O=C(NCc1ccccn1)NC12CC3CC(CC(C3)C1)C2,-4,11,5,3,11,x
COc1ccc(S(=O)(=O)N(C)C)cc1NC(=O)CSC(C)C(=O)Nc1cc(C)on1 (centres undefined),9,24,-2,-1,x,x
CC(=O)Nc1nc(C2COc3ccccc3O2)cs1 (centres undefined),-101,-187,-3,2,0,x
Cc1ccccc1N=C(NOCc1ccccc1)c1nonc1N,-2,-15,-2,0,100*,32
Cc1nnsc1C(=O)N1CCCC(Nc2ccc(F)c(F)c2)C1 (centres undefined),6,-8,-2,3,x,x
COC(=O)C1=C(C)N=C2SC(C)C(=O)N2C1c1ccc(C(=O)OC)cc1 (centres undefined),0,-1,-2,-1,34,x
CCOc1ccc(-c2[nH]ncc2Oc2cccc(OC)c2)c(O)c1,7,-3,-4,-1,107*,-7
Cc1ccc(CN2CCN(Cc3nc4ccccc4nc3C)CC2CCO)cc1 (centres undefined),3,18,-2,-1,19,x
Cc1oc(-c2ccc(Cl)cc2)nc1CS(=O)CC(=O)NCCCN1CCCC(C)C1 (centres undefined),3,-7,-2,0,x,x
COCCCn1c(SCC(=O)NC2CCS(=O)(=O)C2)nnc1-c1ccc(Cl)cc1 (centres undefined),-7,10,-4,2,x,x
Cc1nc(N)sc1-c1csc(Nc2ncccn2)n1,x,x,x,x,103*,-211
COc1ccc(/C=C/C(=O)O)cc1O,4,21,-2,0,x,x
CC1C(=O)N2CCCc3cc(NS(=O)(=O)c4ccccc4)cc1c32 (centres undefined),7,7,5,1,x,x
COc1ccc(-c2c(C)nn3c(N4CCN(Cc5ccccc5)CC4)cc(C)nc23)cc1OC,11,-13,-2,0,29,x
CCOc1ccc2nc(-c3ccccc3)nc(SCC(=O)Nc3ncc(C)s3)c2c1,7,11,21,19,98*,-15
CC(C)c1ccc(O)c(NC(=S)NC(=O)CCc2ccccc2)c1,-10,-3,-1,0,106*,110*
C=CCn1c(SCC(=O)Nc2ccc(-c3nc4ccc(C)cc4s3)cc2)nnc1-c1ccccc1,x,x,x,x,100*,70*
COc1ccccc1CCNC(=O)c1cc(-c2ccncc2)nc2ccc(Br)cc12,x,x,x,x,104*,-74
Cc1cc(NCCCN)nc(-c2ccccc2O)n1,-38,-10,-1,-2,101*,-10
SMILES,Jurkat NFkB inh,697 NFkB inh,UPR XBP1 act,CHOP UPR activ,CHOP inh,CHOP inh conf
O=[N+]([O-])/C=C\c1ccc(N2CCCC2)c(F)c1,x,x,x,x,109*,-40
CCCc1ccc(Oc2cn[nH]c2-c2ccc(O)c(C)c2O)cc1,-10,-5,4,3,105*,60
CCOc1cccc(-c2nnc3sc(C4CCCCC4)nn23)c1,-1,-16,4,0,56,x
CCOc1ccc(S(=O)(=O)N2CC(=O)Nc3ccccc32)cc1,-3,5,-3,-1,x,x
O=[N+]([O-])c1cc(-n2cnnn2)ccc1N1CCC(Cc2ccccc2)CC1,8,-15,1,0,104*,39
COc1ccccc1-c1nnc(NC(=O)c2ccc(S(=O)(=O)N(C)CC3CCCO3)cc2)o1 (centres undefined),15,13,-5,0,x,x
Cc1ccc(OCc2nc(-c3ccc(Cl)cc3)n[nH]2)cc1,-3,17,2,3,100*,34
COc1ccc(C2c3[nH]c4ccccc4c3C[C@H]3C(=O)N(c4ccccc4C(=O)N4CCC[C@H]4C(=O)O)C(=O)N23)cc1 (some centres undefined),10,8,2,0,x,x
O=C(Cc1cccs1)N/N=C/C(Br)=C/c1ccccc1,-114,-81,3,3,104*,66
O=C1N(c2ccccc2)C[C@@H]2C[C@@H](c3cccs3)N3CCC[C@@]123,1,2,-4,0,98*,91*
COc1ccc2c(-c3cc4ccc(OCc5ccc(F)cc5)cc4oc3=O)cc(=O)oc2c1,x,x,x,x,103*,51
Cc1ccc(N(c2ncnc(N)c2[N+](=O)[O-])C2CCCCC2)cc1,5,8,2,0,105*,100*
O/N=C/c1cc(Cl)ccc1OCc1cccc2ccccc12,5,-11,4,3,113*,31
Cc1cc(SCC(=O)N/N=C/c2ccccc2C(=O)O)c(C)cc1Br,-1,-13,2,0,x,x
CC(NS(=O)(=O)c1cccc(Cl)c1)C(=O)Nc1ccc(-c2nc3ccccc3s2)cc1 (centres undefined),-44,-144,-2,5,18,x
COC(=O)c1sc2nc(C)cc(C)c2c1N,-33,-22,-3,2,7,x
CC1=NN(c2ccc(C)c(C)c2)C(=O)/C1=C\C=C\c1ccc([N+](=O)[O-])o1,2,-42,1,25,108*,21
CCC(NC(=O)c1ccc2nc(Cc3ccc(OC)cc3)oc2c1)c1ccncc1 (centres undefined),14,-41,-6,2,x,x
CCN(CC)CCCNc1nc2cc(OC)c(OC)cc2c2nc(-c3ccccc3)nn12,-67,18,2,7,11,x
Nc1ncnc2c1nc(Br)n2C1OC2COP(=O)(O)O[C@@H]2C1O (some centres undefined),x,x,x,x,-15,x
O=C(CCN1C(=O)/C(=C/C=C/c2ccccc2)SC1=S)Nc1cccnc1,7,29,18,23,102*,30

# High-throughput results (PubChem)
